Sampled rows, rich in hits. Any-hit rate of the full collection: about 6.4%.
HUVEC prolif 384 – human endothelial cell proliferation inhibition. HUVEC proliferation, CellTiter-Glo luminescence, 72 h; hits give low values. viability, % at 10 µM (by protocol). 86,000 tested, 1.1% active. AID 648;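 active = viability at or below 30%; inactive = viability above 30%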;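 note: 100% = median luminescence of DMSO-only cell control wells on each plate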
Jurkat viability – reduces viability or proliferation of Jurkat cells; Jurkat E6.1 viability, ATP luminescence, 48 h; inhibition, % at 4 µM; 56,000 tested, 1.2% active; AID 463;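 active = inhibition above the mean inhibition of all tested compounds plus 3 SD, cut at about 28% in these data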
Ecoli WT expand – growth inhibitors of E. coli BW25113 wild type | OD600 absorbance | 98,000 tested, 0.15% active | growth inhibition, % at 100 µM | AID 710;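 active = growth inhibition above about 50% at one test dose, limit read from the data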;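 note: growth measured after 20 h incubation at 37 °C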
H69AR inhibit – blocks growth of human H69AR lung tumor cells; H69AR lung tumor viability, ATP luminescence, 72 h; hits give low values; viability, % at 10 µM; 85,000 tested, 6% active; AID 598;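 active = viability at or below 40%; inactive = viability above 40%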;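 note: multidrug resistant small cell line overexpressing MRP-1 efflux transporter; 100% = mean luminescence of untreated control wells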
Fibroblast inh – blocks proliferation of human lung fibroblasts; LL 47 human lung fibroblast viability, ATP luminescence; hits give low values; viability, % at 10 µM; 85,000 tested, 1.1% active; AID 719;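 active = viability at or below 50% in the single dose screen; inactive = viability above 50%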;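 note: compound exposure lasted 72 h before the ATP readout; 100% = median luminescence of untreated cell-only wells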
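Material: human LL 47 lung fibroblast cells; quantity: 1,150 cells/well; medium: IMEM plus 15% FBS; doses: 0.1% DMSO in all compound wells; timing: overnight attachment after seeding, then 72 h compound exposure at 37 °C; detection: CellTiter-Glo luminescence; measure: % viability of median cell-only signal; controls: cell-only wells, no compound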
tolC growth inh – E. coli tolC mutant growth inhibition; growth inhibition, % at 10 µM (by protocol); AID 573; E. coli BW25113 tolC mutant growth, OD615; 65,000 tested, 2.2% active;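 active = growth inhibition at or above a cutoff equal to the mean over every tested compound plus 3 SD, cut at about 60% in these data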;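 note: growth measured after 20 h incubation at 37 °C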
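Test system – E. coli BW25113 ΔtolC::kan, tolC deletion mutant strain · Detection – OD at 615 nm · Buffer or medium – LB with kanamycin 50 µg/mL · Times – 20 h compound exposure of bacteria at 37 °C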
* marks the source's active call; other numbers are inactive results.

How did COC(=O)c1ccccc1NS(=O)(=O)c1cn(C)c(=O)n(C)c1=O do in these assays?
HUVEC prolif 384: 93.9; Jurkat viability: 1.9; Ecoli WT expand: 0.0; H69AR inhibit: 98.2; Fibroblast inh: 100.7; tolC growth inh: -8.6

Results for O=C(c1cc2nc(-c3ccco3)cc(C(F)(F)F)n2n1)N1CCN(c2ccc(F)cc2)CC1 ?
HUVEC prolif 384: 83.7; Jurkat viability: 4.2; Ecoli WT expand: -10.0; H69AR inhibit: 71.1; Fibroblast inh: 99.9; tolC growth inh: 65.1*

Results for CC1(C)CSC(=S)N1S(=O)(=O)c1ccccc1 ?
HUVEC prolif 384: 40.0; Jurkat viability: -4.6; Ecoli WT expand: 11.0; H69AR inhibit: 84.8; Fibroblast inh: 99.8; tolC growth inh: 1.6

Results for CCCCNC(=O)CCCCCNS(=O)(=O)c1ccc(OC)cc1 ?
HUVEC prolif 384: 107.4; Jurkat viability: -5.5; Ecoli WT expand: 3.0; H69AR inhibit: 87.3; Fibroblast inh: 103.7; tolC growth inh: 1.9

How did Cc1ccc(-c2noc(CSc3nnc(Cc4ccccc4)n3-c3cccc(C)c3)n2)cc1 do in these assays?
HUVEC prolif 384: 88.9; Ecoli WT expand: -19.0; H69AR inhibit: 20.0*; Fibroblast inh: 104.0

How did O=C(NCc1ccco1)c1cnn2c(C(F)(F)F)cc(-c3cccs3)nc12 do in these assays?
HUVEC prolif 384: 91.8; Jurkat viability: -0.6; Ecoli WT expand: -7.0; H69AR inhibit: 7.1*; Fibroblast inh: 86.5; tolC growth inh: 2.2

What do the screens show for `O=C1COc2ccc(C(=O)c3ccccc3C(=O)NCc3ccco3)cc2N1`?
HUVEC prolif 384: 107.5; Ecoli WT expand: 1.0; H69AR inhibit: 73.2; Fibroblast inh: 99.6

Results for CC(C)n1c(SCC(=O)Nc2ccccc2)nc2c1c(=O)n(C)c(=O)n2C ?
HUVEC prolif 384: 100.0; H69AR inhibit: 93.8; Fibroblast inh: 89.2

What do the screens show for `Cn1c(=O)n(CCc2ccccc2)c(=O)c2c1nc1n2CCCN1Cc1ccccc1`?
HUVEC prolif 384: 71.2; Jurkat viability: 3.8; Ecoli WT expand: -16.0; H69AR inhibit: 26.9*; Fibroblast inh: 82.8; tolC growth inh: 25.9

How did Cc1cccc2cc(C#N)c(SCC(=O)N3CC(=O)Nc4ccccc43)nc12 do in these assays?
Jurkat viability: 98.7*; Ecoli WT expand: 1.0; tolC growth inh: 16.4

What do the screens show for `CN(C)c1nc(-c2ccccc2)c2cnn(Cc3ccccc3)c2n1`?
HUVEC prolif 384: 72.8; Jurkat viability: 1.3; Ecoli WT expand: -5.0; H69AR inhibit: 19.4*; Fibroblast inh: 81.4; tolC growth inh: 37.3

How did Cc1cc(Br)cc(C)c1OCCCCN(C)C do in these assays?
Ecoli WT expand: 8.0

Results for CCOc1ccccc1NC(=O)CSc1nnnn1-c1ccc(C(=O)OC)cc1 ?
HUVEC prolif 384: 88.5; Jurkat viability: -1.9; Ecoli WT expand: -13.0; H69AR inhibit: 62.8; Fibroblast inh: 102.9; tolC growth inh: 36.5

What do the screens show for `c1ccc2c(-c3ccncc3)c[nH]c2c1`?
HUVEC prolif 384: 81.7; Jurkat viability: -2.6; Ecoli WT expand: 18.0; H69AR inhibit: 84.9; Fibroblast inh: 105.6; tolC growth inh: 0.0

What do the screens show for `NNc1ncnc2c1cnn2-c1ccccc1`?
HUVEC prolif 384: 72.9; Ecoli WT expand: 11.0; H69AR inhibit: 20.3*; Fibroblast inh: 91.5

How did CCOC(=O)c1cc(C)n(-n2cnnc2)c1C do in these assays?
HUVEC prolif 384: 103.3; Jurkat viability: -7.8; Ecoli WT expand: -5.0; H69AR inhibit: 103.8; Fibroblast inh: 97.8; tolC growth inh: -14.7

Results for Cc1cc(C)n(-c2ccc(-n3ccnc3)nn2)n1 ?
HUVEC prolif 384: 98.1; Jurkat viability: 1.7; Ecoli WT expand: 5.0; H69AR inhibit: 92.1; Fibroblast inh: 108.6; tolC growth inh: -12.2

Results for CCN(CC)CCNc1c2c(c(C#N)c3nc4ccccc4n13)CCCC2 ?
HUVEC prolif 384: 90.8; Ecoli WT expand: -4.0; H69AR inhibit: 33.4*; Fibroblast inh: 90.3

Results for CCCCCC(=O)Nc1ccccc1N1CCN(c2ccccc2)CC1 ?
HUVEC prolif 384: 126.3; Jurkat viability: 5.8; Ecoli WT expand: -3.0; H69AR inhibit: 97.7; Fibroblast inh: 83.4; tolC growth inh: 68.0*

What do the screens show for `COC(=O)c1ccc(-c2ccco2)n1Cc1ccccc1Cl`?
HUVEC prolif 384: 99.5; Ecoli WT expand: -3.0; H69AR inhibit: 74.6; Fibroblast inh: 94.4

How did Cc1ccc(-n2nc(C)c(C3C(C#N)=C(N)OC4=C3C(=O)CC(C)(C)C4)c2Cl)cc1 (configuration not stated) do in these assays?
HUVEC prolif 384: 62.9; Jurkat viability: 1.8; H69AR inhibit: 24.3*; Fibroblast inh: 80.2; tolC growth inh: 3.3

How did COc1ccc(C(=O)N(Cc2nc(-c3ccc(C)cc3)no2)C(C)C)cc1OC do in these assays?
HUVEC prolif 384: 104.0; Jurkat viability: -16.9; Ecoli WT expand: 3.0; H69AR inhibit: 85.9; Fibroblast inh: 94.4; tolC growth inh: 5.8

How did CCOC(=O)c1ccc(N2C(=O)C=CC2=O)cc1 do in these assays?
HUVEC prolif 384: 12.3*; Ecoli WT expand: 0.0; H69AR inhibit: 1.9*; Fibroblast inh: 4.3*

Results for COc1ccc(C(=O)NCCc2c[nH]c3ccccc23)cc1S(=O)(=O)N1CCOCC1 ?
HUVEC prolif 384: 87.1; Jurkat viability: 4.9; Ecoli WT expand: -9.0; H69AR inhibit: 69.5; Fibroblast inh: 92.6; tolC growth inh: -1.0

Results for Cn1c(C(=O)N2CCN(c3cccc(C(F)(F)F)c3)CC2)cc2sccc21 ?
Jurkat viability: -5.0; Ecoli WT expand: -29.0; tolC growth inh: 70.9*

What do the screens show for `Cn1c(N2CCCC2)nc2c1c(=O)n(Cc1ccc(F)cc1)c(=O)n2C`?
HUVEC prolif 384: 101.7; Jurkat viability: 7.7; Ecoli WT expand: -4.0; H69AR inhibit: 71.3; tolC growth inh: -7.2

What do the screens show for `O=S(=O)(Nc1ccc2c(c1)OCCO2)c1cnc[nH]1`?
HUVEC prolif 384: 100.2; Jurkat viability: -0.5; Ecoli WT expand: 3.0; H69AR inhibit: 101.1; Fibroblast inh: 103.2; tolC growth inh: -28.0

How did N#C/C(=C(/O)CN1CCOCC1)c1nc(-c2ccccc2)cs1 do in these assays?
HUVEC prolif 384: 102.4; Jurkat viability: -7.5; Ecoli WT expand: -5.0; H69AR inhibit: 83.9; Fibroblast inh: 96.2; tolC growth inh: -0.3

How did COc1ccc(Cl)cc1C(=O)CSc1nc(N)cc(N)n1 do in these assays?
HUVEC prolif 384: 98.4; Jurkat viability: -4.5; Ecoli WT expand: 4.0; H69AR inhibit: 90.6; Fibroblast inh: 100.2; tolC growth inh: 4.6

How did O=C(CSc1ccc(-c2ccccc2)nn1)NCc1ccco1 do in these assays?
HUVEC prolif 384: 103.4; H69AR inhibit: 86.8; Fibroblast inh: 100.3

Compound activity from PubChem.
